Consider seven molecules from ChEMBL document CHEMBL1126625, “7-Azetidinylquinolones as antibacterial agents. Synthesis and structure-activity relationships” (J Med Chem, 1993).

In brackets after ≈: the same amount, converted by molar mass.

For one data set, the system named is Proteus vulgaris. Put plainly: Minimum inhibitory concentration (MIC) preventing growth of Proteus vulgaris. It counts as functional.
The next data set deals with Bacillus subtilis. The experiment in a line: Minimum inhibitory concentration (MIC) preventing growth of Bacillus subtilis. The format is functional.
Another data set concerns Mus musculus. The experiment in a line: Blood level after oral administration in mice (50 mg/kg) was determined by bioassay procedure and represent total activity present in the serum. It counts as ADME, organism-based. As to conditions: in vivo. The procedure, abridged:
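Single oral dose of 50 mg/kg to mice. Blood taken from groups of six mice at 0.5, 1, 2 and 4 h after dosing. Serum levels measured by disk agar diffusion bioassay with Bacillus subtilis ATCC 6633 on Seed Agar, plates incubated 18 h at 37 °C, giving total activity in serum. AUC 0-4 h expressed as μg/mL […].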

Data set [1] has as its system Staphylococcus epidermidis. The experiment in a line: Minimum inhibitory concentration (MIC) preventing growth of Staphylococcus epidermidis. It counts as functional.
The test system of a further data set is Bacillus cereus. Put plainly: Minimum inhibitory concentration (MIC) preventing growth of Bacillus cereus. It counts as functional.
For a further data set, the system named is Enterobacter cloacae. The experiment in a line: Minimum inhibitory concentration (MIC)preventing growth of Enterobacter cloacae. It counts as functional.
The test system of another data set is Enterococcus faecalis. The experiment in a line: Minimum inhibitory concentration (MIC) preventing growth of Streptococcus faecalis ATCC 10541. The format is functional.
Another data set relates to Morganella morganii. Put plainly: Minimum inhibitory concentration (MIC) preventing growth of Morganella morganii. The format is functional.
Another data set deals with Klebsiella pneumoniae. Put plainly: Minimum inhibitory concentration (MIC)preventing growth of Klebsiella pneumoniae. The format is functional.
Data set [2] deals with Escherichia coli. The experiment in a line: Minimum inhibitory concentration (MIC)preventing growth of Escherichia coli. It counts as functional.
Data set [3] relates to Pseudomonas aeruginosa. Put plainly: Minimum inhibitory concentration (MIC)preventing growth of Pseudomonas aeruginosa. The format is functional.
Data set [4] concerns Staphylococcus aureus. The experiment in a line: Minimum inhibitory concentration (MIC) preventing growth of […]. The format is functional.
In data set [5] the test system is Pseudomonas aeruginosa. The experiment in a line: Efficacy on systemic infections after oral administration in mice was determined against Pseudomonas aeruginosa HS-116. It counts as functional. The gist of the method: (§1)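 Mouse protection test using 4 groups of 10 mice. Mice were infected intraperitoneally with a bacterial suspension slightly above LD100. A single oral dose was given immediately after infection, with four doses, one per group, chosen from in vitro activity. Survival was scored after one week, and ED50 (total mg/kg protecting 50% of mice) was interpolated from group survival rates.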

In data set [6] the test system is Staphylococcus aureus. The experiment in a line: Efficacy on systemic infections after oral administration in mice was determined against […] HS-93. The format is functional. The gist of the method:
as §1

Data set [7] concerns Escherichia coli. Put plainly: Efficacy on systemic infections after oral administration in mice was determined against Escherichia coli HM-42. The format is functional. The gist of the method:
as §1

Regarding `CC1(N)CN(c2cc3c(cc2F)c(=O)c(C(=O)O)cn3C(C)(C)C)C1`, the MIC – broadly, the lowest concentration found to suppress growth – with Proteus vulgaris came to 0.25 µg/mL (≈ 0.72 µM); against Bacillus subtilis, 0.06 µg/mL (≈ 0.173 µM); in [1], 0.12 µg/mL (≈ 0.345 µM); in the data set on Bacillus cereus, 0.25 µg/mL (≈ 0.72 µM); in the data set on Enterobacter cloacae, 0.25 µg/mL (≈ 0.72 µM); against Enterococcus faecalis, 0.5 µg/mL (≈ 1.44 µM). Further, the MIC against Morganella morganii was 0.25 µg/mL (≈ 0.72 µM); in the data set with Klebsiella pneumoniae, 0.12 µg/mL (≈ 0.345 µM); in the data set on Escherichia coli [2], 0.12 µg/mL (≈ 0.345 µM); in the data set on Pseudomonas aeruginosa [3] it was 2 µg/mL (≈ 5.76 µM); against Staphylococcus aureus [4], 0.25 µg/mL (≈ 0.72 µM). Besides, the AUC – broadly, concentration integrated over time – with Mus musculus came out at 5400 ng·h/mL.

As to `CNC1CN(c2c(F)cc3c(=O)c(C(=O)O)cn(-c4ccc(F)cc4F)c3c2Cl)C1`, the MIC worked out at 0.12 µg/mL (≈ 0.274 µM) in the data set on Proteus vulgaris; 0.015 µg/mL (≈ 0.0343 µM) with Bacillus subtilis; 0.06 µg/mL (≈ 0.137 µM) in [1]; 0.06 µg/mL (≈ 0.137 µM) in the data set on Bacillus cereus; 0.12 µg/mL (≈ 0.274 µM) in the data set with Enterobacter cloacae; 0.12 µg/mL (≈ 0.274 µM) in the data set on Enterococcus faecalis. The MIC with Morganella morganii is 0.12 µg/mL (≈ 0.274 µM); against Klebsiella pneumoniae, 0.12 µg/mL (≈ 0.274 µM); with Escherichia coli [2] it was 0.015 µg/mL (≈ 0.0343 µM); with Pseudomonas aeruginosa [3], 0.25 µg/mL (≈ 0.571 µM); in the data set on Staphylococcus aureus [4], 0.015 µg/mL (≈ 0.0343 µM). Also, the ED50 – broadly, the midpoint of the dose-response relation – in the data set on Pseudomonas aeruginosa [5] was 30 mg/kg; with Staphylococcus aureus [6], 1.3 mg/kg; in the data set on Escherichia coli [7] it was 1.3 mg/kg. For the same molecule, the AUC with Mus musculus was 15300 ng·h/mL.

As for `CC1(N)CN(c2nc3c(cc2F)c(=O)c(C(=O)O)cn3-c2ccc(F)cc2)C1`, the MIC was 1 µg/mL (≈ 2.59 µM) with Proteus vulgaris; 0.06 µg/mL (≈ 0.155 µM) against Bacillus subtilis; 0.25 µg/mL (≈ 0.647 µM) in data set [1]; 0.25 µg/mL (≈ 0.647 µM) in the data set on Bacillus cereus; 0.06 µg/mL (≈ 0.155 µM) against Enterobacter cloacae; 4 µg/mL (≈ 10.4 µM) in the data set on Enterococcus faecalis. In addition, the MIC came to 0.12 µg/mL (≈ 0.311 µM) against Morganella morganii; 0.06 µg/mL (≈ 0.155 µM) in the data set with Klebsiella pneumoniae; 0.06 µg/mL (≈ 0.155 µM) in the data set with Escherichia coli [2]; 2 µg/mL (≈ 5.18 µM) against Pseudomonas aeruginosa [3]; 0.25 µg/mL (≈ 0.647 µM) in the data set on Staphylococcus aureus [4]. Further, the ED50 in the data set with Pseudomonas aeruginosa [5] is 82.7 mg/kg; in the data set with Staphylococcus aureus [6] it was 7.5 mg/kg; in the data set on Escherichia coli [7], 1.3 mg/kg. In the data set on Mus musculus, the area under the curve (AUC) came to 33000 ng·h/mL.

For `CCNCC1CN(c2c(F)cc3c(=O)c(C(=O)O)cn(C4CC4)c3c2F)C1`, the MIC was determined as 1 µg/mL (≈ 2.65 µM) against Proteus vulgaris; 0.06 µg/mL (≈ 0.159 µM) with Bacillus subtilis; 0.25 µg/mL (≈ 0.662 µM) in data set [1]; 0.5 µg/mL (≈ 1.32 µM) in the data set with Bacillus cereus; 0.25 µg/mL (≈ 0.662 µM) in the data set with Enterobacter cloacae; 0.5 µg/mL (≈ 1.32 µM) against Enterococcus faecalis. The minimum inhibitory concentration (MIC) was 0.25 µg/mL (≈ 0.662 µM) in the data set on Morganella morganii; 0.06 µg/mL (≈ 0.159 µM) in the data set on Klebsiella pneumoniae; 0.25 µg/mL (≈ 0.662 µM) with Escherichia coli [2]; 4 µg/mL (≈ 10.6 µM) in the data set on Pseudomonas aeruginosa [3]; 0.5 µg/mL (≈ 1.32 µM) in the data set with Staphylococcus aureus [4]. This molecule returned an AUC in the data set on Mus musculus of 14100 ng·h/mL.

On to `CNC1(C)CN(c2nc3c(cc2F)c(=O)c(C(=O)O)cn3C2CC2)C1`, for which the MIC with Proteus vulgaris was 0.25 µg/mL (≈ 0.722 µM); in the data set on Bacillus subtilis, 0.03 µg/mL (≈ 0.0866 µM); in data set [1], 0.25 µg/mL (≈ 0.722 µM); with Bacillus cereus, 0.12 µg/mL (≈ 0.346 µM); against Enterobacter cloacae, 0.06 µg/mL (≈ 0.173 µM); against Enterococcus faecalis, 1 µg/mL (≈ 2.89 µM). The MIC worked out at 0.06 µg/mL (≈ 0.173 µM) against Morganella morganii; 0.03 µg/mL (≈ 0.0866 µM) with Klebsiella pneumoniae; 0.03 µg/mL (≈ 0.0866 µM) in the data set on Escherichia coli [2]; 1 µg/mL (≈ 2.89 µM) against Pseudomonas aeruginosa [3]; 0.25 µg/mL (≈ 0.722 µM) against Staphylococcus aureus [4]. Moreover, the ED50 turned out to be 102 mg/kg in the data set on Pseudomonas aeruginosa [5], 9.6 mg/kg in the data set on Staphylococcus aureus [6] and 3 mg/kg in the data set on Escherichia coli [7]. The AUC with Mus musculus came out at 22900 ng·h/mL.

In the case of `NC1CN(c2c(F)cc3c(=O)c(C(=O)O)cn(C4CC4)c3c2Cl)C1`, the MIC against Proteus vulgaris came out at 0.015 µg/mL (≈ 0.0426 µM); against Bacillus subtilis, 0.06 µg/mL (≈ 0.171 µM); in data set [1], 0.12 µg/mL (≈ 0.341 µM); in the data set with Bacillus cereus, 0.12 µg/mL (≈ 0.341 µM); with Enterobacter cloacae it was 0.015 µg/mL (≈ 0.0426 µM); against Enterococcus faecalis, 0.12 µg/mL (≈ 0.341 µM). Besides, the MIC with Morganella morganii stood at 0.015 µg/mL (≈ 0.0426 µM); against Klebsiella pneumoniae, 0.06 µg/mL (≈ 0.171 µM); against Escherichia coli [2], 0.015 µg/mL (≈ 0.0426 µM); in the data set with Pseudomonas aeruginosa [3], 0.25 µg/mL (≈ 0.711 µM); in the data set with Staphylococcus aureus [4], 0.12 µg/mL (≈ 0.341 µM). Further, the ED50 in the data set on Pseudomonas aeruginosa [5] is 34 mg/kg; with Staphylococcus aureus [6] it was 7.2 mg/kg; in the data set on Escherichia coli [7], 1.1 mg/kg. For the same molecule, the AUC with Mus musculus was 8500 ng·h/mL.

Consider `O=C(O)c1cn(C2CC2)c2cc(N3CCNCC3)c(F)cc2c1=O` [CIPROFLOXACIN], for which the MIC in the data set on Proteus vulgaris was 0.06 µg/mL (≈ 0.181 µM); with Bacillus subtilis, 0.06 µg/mL (≈ 0.181 µM); in data set [1], 0.5 µg/mL (≈ 1.51 µM); in the data set on Bacillus cereus, 0.25 µg/mL (≈ 0.754 µM); in the data set with Enterococcus faecalis, 0.5 µg/mL (≈ 1.51 µM); against Morganella morganii, 0.06 µg/mL (≈ 0.181 µM). For the same molecule, the figures for the MIC in the data set with Klebsiella pneumoniae, in the data set with Pseudomonas aeruginosa [3] and with Staphylococcus aureus [4] were 0.03 µg/mL (≈ 0.0905 µM), 0.12 µg/mL (≈ 0.362 µM) and 0.25 µg/mL (≈ 0.754 µM), respectively. Moreover, the ED50 in the data set on Pseudomonas aeruginosa [5] was found to be 70.3 mg/kg; in the data set with Staphylococcus aureus [6] it was 45.1 mg/kg; with Escherichia coli [7] it was 3 mg/kg. In the data set with Mus musculus, this molecule gave an AUC of 2300 ng·h/mL.
